Assays:
RAW264.7 [1] = assay: Antiinflammatory activity in mouse RAW264.7 cells assessed as inhibition of IFN-gamma/LPS-stimulated nitric oxide production after 17 to 20 hrs by Griess assay; type: functional, cell-based
Summary of the method: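 RAW 264.7 cells were grown in DMEM with 10% FBS and 1% penicillin/streptomycin (5% CO₂, 37 °C). At 80–90% confluency they were scraped and seeded at 5 × 10⁴ cells/well. Nitrite was measured by Griess assay, and % NO inhibition was taken relative to the IFN-γ/LPS control. Results are the mean ± S.E.M. of three experiments; IC₅₀ values were computed from these.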

[2] = Antioxidant activity assessed as nitric oxide scavenging activity after 60 min by Griess assay; type: functional
Summary of the method: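 Sodium nitroprusside (10 mM) was incubated alone or with test compounds (7.81–500) for 60 min under light exposure. Nitrite in the mixture was measured by Griess assay, and % NO scavenging was calculated from OD versus the control. Results are the mean ± S.E.M. of three runs; IC₅₀ values were calculated.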

[3] = tested on: Radical scavenging activity; assay: Antioxidant activity assessed as DPPH free radical scavenging activity after 30 mins; type: functional
Summary of the method: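 Compound stocks were made in 100% DMSO and serially diluted from 7.81 to 500. DPPH (1 mg/ml in methanol) was added, and plates were shaken gently and kept in the dark for 30 min. Absorbance was read at 517 nm, and % scavenging was calculated versus the control. Results are the mean ± S.E.M. of three runs; IC₅₀ values were calculated.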

Tyrosinase = target: T1, Tyrosinase (Homo sapiens, UniProt P14679); assay: Inhibition of tyrosinase
T1 sequence (P14679 whole entry): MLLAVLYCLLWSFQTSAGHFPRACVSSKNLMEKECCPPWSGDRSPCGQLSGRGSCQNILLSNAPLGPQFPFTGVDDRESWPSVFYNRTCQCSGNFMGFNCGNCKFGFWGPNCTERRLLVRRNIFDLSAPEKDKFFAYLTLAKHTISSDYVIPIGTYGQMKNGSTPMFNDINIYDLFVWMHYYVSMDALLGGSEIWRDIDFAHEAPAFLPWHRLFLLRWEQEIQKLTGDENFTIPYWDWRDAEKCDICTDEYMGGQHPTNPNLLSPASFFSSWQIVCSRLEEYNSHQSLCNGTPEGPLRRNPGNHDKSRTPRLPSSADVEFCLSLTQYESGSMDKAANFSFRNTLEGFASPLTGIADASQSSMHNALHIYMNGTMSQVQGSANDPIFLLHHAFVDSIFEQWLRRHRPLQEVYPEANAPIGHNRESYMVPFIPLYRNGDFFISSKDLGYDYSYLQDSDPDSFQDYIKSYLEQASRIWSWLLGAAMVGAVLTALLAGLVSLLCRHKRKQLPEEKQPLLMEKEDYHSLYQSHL

RAW264.7 [4] = assay: Cytotoxicity against IFN-gamma/LPS-stimulated mouse RAW264.7 cells assessed as cell viability at 50 uM after 17 to 20 hrs by MTT assay; type: cell-based; conditions: raw264.7, 50 µM
Summary of the method: (§1)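 RAW 264.7 cells were cultured and seeded as for the NO assay. In the MTT read-out, cells were incubated for 4 h at 37 °C under 5% CO₂. Formazan was dissolved in DMSO and absorbance read at 570 nm. Viability (%) = OD sample / OD control × 100. Results are the mean ± S.E.M. of three experiments.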

RAW264.7 [5] = assay: Cytotoxicity against IFN-gamma/LPS-stimulated mouse RAW264.7 cells assessed as cell viability at 25 uM after 17 to 20 hrs by MTT assay; type: cell-based; conditions: raw264.7, 25 µM; summary of the method: as §1
[6] = Cytotoxicity against HEMn cells; type: cell-based; conditions: human
[7] = Mus musculus, RAW264.7, read-out: IC50

Row | Compound | IC50 (RAW264.7 [1]; [7]) [µM] | IC50 [2] | IC50 [3] | IC50 (Tyrosinase) | IC50 ([2]; read-out: IC50) [µM] | IC50 ([3]; read-out: IC50) [µM] | IC50 (RAW264.7 [1]; raw264.7) | IC50 (Tyrosinase; read-out: IC50) [µM] | other results
1 | COc1ccc(OC)c(/C=C/C(=O)/C=C/c2cc(OC)ccc2OC)c1 | 13.6 | Not Active | Not Active | Not Active | – | – | – | – | Activity (RAW264.7 [4]): Toxic
2 | O=C(/C=C/c1ccccc1O)/C=C/c1ccccc1O | 10.2 | – | – | Not Active | > 500 | > 500 | – | – | Activity (RAW264.7 [5]): Toxic; Activity (RAW264.7 [4]): Toxic
3 | O=C(/C=C/c1ccc(O)cc1)/C=C/c1ccc(O)cc1 | – | – | – | – | > 500 | > 500 | Not Active | 79 | Activity [6]: Toxic
4 | COC(=O)[C@@H](N)CCCNC(=N)N[N+](=O)[O-] [L-NAME] | 27.1 | – | – | – | – | – | – | – | –
5 | O=c1c(O)c(-c2ccc(O)c(O)c2)oc2cc(O)cc(O)c12 [QUERCETIN] | – | Not Active | – | – | – | 41.8 | – | – | –
6 | CC1(C)N([O])C(c2ccccc2)=[N+]([O-])C1(C)C | – | – | – | – | 0.57 | – | – | – | –

Further lines, with some results ahead:

Row | IC50 (RAW264.7 [1]; [7]) [µM] | IC50 [2] | IC50 [3] | IC50 (Tyrosinase) | IC50 ([2]; read-out: IC50) [µM] | IC50 ([3]; read-out: IC50) [µM] | IC50 (RAW264.7 [1]; raw264.7) | IC50 (Tyrosinase; read-out: IC50) [µM] | Compound | other results
7 | 20.4 | – | – | Not Active | > 500 | 110 | – | – | COc1cc(/C=C/C(=O)CC(=O)/C=C/c2ccc(O)c(OC)c2)ccc1O [CURCUMIN] | –
8 | – | Not Active | Not Active | – | – | – | Not Active | > 250 | O=C(/C=C/c1ccc(F)cc1)/C=C/c1ccc(F)cc1 | –
9 | – | – | – | – | > 500 | 257 | Not Active | > 250 | COc1cc(/C=C/C(=O)/C=C/c2ccc(O)c(OC)c2)ccc1O | –
10 | 33.1 | Not Active | Not Active | – | – | – | – | > 250 | COc1ccc(/C=C/C(=O)/C=C/c2ccc(OC)cc2F)c(F)c1 | –

Source: ChEMBL document CHEMBL1153005, “Synthesis and biological evaluation of curcumin-like diarylpentanoid analogues for anti-inflammatory, antioxidant and anti-tyrosinase activities” (Eur J Med Chem, 2009)
